Results published in ChEMBL document CHEMBL5661979, “Pharmacological inhibition of BMK1 suppresses tumor growth through promyelocytic leukemia protein” (Cancer Cell, 2010).

Assays:
[1] = target: Serine/threonine-protein kinase ATR (Homo sapiens, UniProt Q13535); test: Inhibition of ATR in human HeLa cells lysate pre incubated for 15 mins followed by ATP acyl phosphate probe addition and measured after 10 mins by LC-MS/MS analysis; assay type: subcellular
Summary of the method: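 KiNativ-type profiling in HeLa lysate (5 mg/mL total protein). Lysate preincubated 15 min with inhibitor at 50, 10, 2, 0.8 or 0 μM, then ATP or ADP acylphosphate probe added (5 μM final) for 10 min. Reaction stopped with urea and analysed by targeted MS, using up to four fragment ions per kinase peptide-probe conjugate. % inhibition calculated against untreated lysate. Duplicate reactions.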

[2] = target: Cyclin-dependent kinase 5 (Homo sapiens, UniProt Q00535); test: Inhibition of CDK5 in human HeLa cells lysate pre incubated for 15 mins followed by ATP acyl phosphate probe addition and measured after 10 mins by LC-MS/MS analysis; assay type: subcellular
Summary of the method: (§1)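 KiNativ profiling in HeLa lysate (5 mg/mL total protein). Lysate incubated 15 min with inhibitor at 50, 10, 2, 0.8 or 0 μM. ATP or ADP acylphosphate probe then added (5 μM final) and reacted 10 min. Reaction stopped with urea and analysed by targeted MS, using up to four fragment ions per kinase peptide-probe conjugate. % inhibition taken against untreated lysate. Run in duplicate.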

[3] = target: Focal adhesion kinase 1 (Homo sapiens, UniProt Q05397); test: Inhibition of FAK in human HeLa cells lysate pre incubated for 15 mins followed by ADP acyl phosphate probe addition and measured after 10 mins by LC-MS/MS analysis; assay type: subcellular
[4] = target: Tyrosine-protein kinase CSK (Homo sapiens, UniProt P41240); test: Inhibition of CSK in human HeLa cells lysate pre incubated for 15 mins followed by ADP acyl phosphate probe addition and measured after 10 mins by LC-MS/MS analysis; assay type: subcellular
[5] = target: Dual specificity mitogen-activated protein kinase kinase 6 (Homo sapiens, UniProt P52564); test: Inhibition of MAP2K6 in human HeLa cells lysate pre incubated for 15 mins followed by ADP acyl phosphate probe addition and measured after 10 mins by LC-MS/MS analysis; assay type: subcellular
Sequence of Dual specificity mitogen-activated protein kinase kinase 6 (P52564 whole entry, canonical isoform): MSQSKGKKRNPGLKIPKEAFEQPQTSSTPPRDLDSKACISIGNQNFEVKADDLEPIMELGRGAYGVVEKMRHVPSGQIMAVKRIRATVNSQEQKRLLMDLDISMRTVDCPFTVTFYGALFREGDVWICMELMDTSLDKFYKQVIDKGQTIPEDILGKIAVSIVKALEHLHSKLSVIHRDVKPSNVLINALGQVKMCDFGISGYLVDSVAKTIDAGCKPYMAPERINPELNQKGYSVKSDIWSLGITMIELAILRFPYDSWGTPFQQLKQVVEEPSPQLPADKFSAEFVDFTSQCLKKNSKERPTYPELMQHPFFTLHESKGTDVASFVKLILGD

[6] = target: Glycogen synthase kinase-3 beta (Homo sapiens, UniProt P49841); test: Inhibition of GSK3B isoform 2 in human HeLa cells lysate at 50 uM pre incubated for 15 mins followed by ADP acyl phosphate probe addition and measured after 10 mins by LC-MS/MS analysis relative to control; assay type: subcellular; conditions: time 25.0 min
Sequence of Glycogen synthase kinase-3 beta (P49841 whole entry, looked up, canonical isoform): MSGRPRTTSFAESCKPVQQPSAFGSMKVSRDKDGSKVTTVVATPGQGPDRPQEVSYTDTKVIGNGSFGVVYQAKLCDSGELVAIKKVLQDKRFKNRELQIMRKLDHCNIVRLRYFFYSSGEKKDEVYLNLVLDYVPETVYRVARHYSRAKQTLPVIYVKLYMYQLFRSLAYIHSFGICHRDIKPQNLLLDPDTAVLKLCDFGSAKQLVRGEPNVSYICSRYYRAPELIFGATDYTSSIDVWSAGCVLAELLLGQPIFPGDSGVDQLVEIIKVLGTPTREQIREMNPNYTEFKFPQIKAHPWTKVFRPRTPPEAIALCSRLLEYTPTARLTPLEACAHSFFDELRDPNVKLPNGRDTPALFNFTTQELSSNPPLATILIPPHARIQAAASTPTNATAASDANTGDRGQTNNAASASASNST

[7] = target: RPS6KA1/RPS6KA2/RPS6KA3 (Homo sapiens, UniProt P51812+Q15349+Q15418); test: Inhibition of RSK1/2/3 in human HeLa cells lysate at 50 uM pre incubated for 15 mins followed by ADP acyl phosphate probe addition and measured after 10 mins by LC-MS/MS analysis relative to control; assay type: subcellular; conditions: time 25.0 min
Sequence of RPS6KA1/RPS6KA2/RPS6KA3 (P51812 whole entry, looked up, the tested form may be a part): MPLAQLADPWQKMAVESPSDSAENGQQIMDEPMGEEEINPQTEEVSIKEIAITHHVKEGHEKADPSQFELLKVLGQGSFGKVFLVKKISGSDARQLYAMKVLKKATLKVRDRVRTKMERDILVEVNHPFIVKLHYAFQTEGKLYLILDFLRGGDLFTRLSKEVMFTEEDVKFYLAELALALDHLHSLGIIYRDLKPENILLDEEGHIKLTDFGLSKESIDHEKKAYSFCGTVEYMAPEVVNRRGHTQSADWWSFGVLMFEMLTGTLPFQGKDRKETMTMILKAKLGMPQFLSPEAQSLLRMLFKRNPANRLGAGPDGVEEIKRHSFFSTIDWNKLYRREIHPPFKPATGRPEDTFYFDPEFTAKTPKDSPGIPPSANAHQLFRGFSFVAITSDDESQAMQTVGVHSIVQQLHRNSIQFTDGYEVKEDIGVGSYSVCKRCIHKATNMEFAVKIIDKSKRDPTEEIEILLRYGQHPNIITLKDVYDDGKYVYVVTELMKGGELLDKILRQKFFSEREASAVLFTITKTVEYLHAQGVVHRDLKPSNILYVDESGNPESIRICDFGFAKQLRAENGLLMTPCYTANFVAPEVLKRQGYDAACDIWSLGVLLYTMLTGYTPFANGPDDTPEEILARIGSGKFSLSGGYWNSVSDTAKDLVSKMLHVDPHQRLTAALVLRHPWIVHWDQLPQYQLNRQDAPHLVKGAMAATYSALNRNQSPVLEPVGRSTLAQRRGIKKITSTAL
Sequence of RPS6KA1/RPS6KA2/RPS6KA3 (Q15349 whole entry, looked up, the tested form may be a part): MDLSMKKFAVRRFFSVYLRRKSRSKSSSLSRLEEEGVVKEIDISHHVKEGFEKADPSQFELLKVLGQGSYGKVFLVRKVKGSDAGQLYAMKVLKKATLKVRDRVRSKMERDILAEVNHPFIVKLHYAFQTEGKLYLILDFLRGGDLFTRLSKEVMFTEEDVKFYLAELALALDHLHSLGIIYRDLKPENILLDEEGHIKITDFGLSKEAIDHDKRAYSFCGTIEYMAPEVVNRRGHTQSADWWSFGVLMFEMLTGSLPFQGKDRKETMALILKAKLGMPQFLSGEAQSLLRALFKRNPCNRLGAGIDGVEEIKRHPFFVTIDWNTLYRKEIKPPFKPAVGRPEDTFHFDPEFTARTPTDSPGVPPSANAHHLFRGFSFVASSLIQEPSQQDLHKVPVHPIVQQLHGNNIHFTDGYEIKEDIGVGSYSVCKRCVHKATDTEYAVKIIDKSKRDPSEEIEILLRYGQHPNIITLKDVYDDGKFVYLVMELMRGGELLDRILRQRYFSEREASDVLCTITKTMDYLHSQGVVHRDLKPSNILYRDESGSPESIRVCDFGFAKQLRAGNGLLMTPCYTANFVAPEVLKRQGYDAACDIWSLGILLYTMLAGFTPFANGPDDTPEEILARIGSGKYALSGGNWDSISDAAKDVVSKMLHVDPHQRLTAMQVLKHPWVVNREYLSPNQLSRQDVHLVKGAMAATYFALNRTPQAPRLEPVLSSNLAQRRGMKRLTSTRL
Sequence of RPS6KA1/RPS6KA2/RPS6KA3 (Q15418 whole entry, looked up, the tested form may be a part): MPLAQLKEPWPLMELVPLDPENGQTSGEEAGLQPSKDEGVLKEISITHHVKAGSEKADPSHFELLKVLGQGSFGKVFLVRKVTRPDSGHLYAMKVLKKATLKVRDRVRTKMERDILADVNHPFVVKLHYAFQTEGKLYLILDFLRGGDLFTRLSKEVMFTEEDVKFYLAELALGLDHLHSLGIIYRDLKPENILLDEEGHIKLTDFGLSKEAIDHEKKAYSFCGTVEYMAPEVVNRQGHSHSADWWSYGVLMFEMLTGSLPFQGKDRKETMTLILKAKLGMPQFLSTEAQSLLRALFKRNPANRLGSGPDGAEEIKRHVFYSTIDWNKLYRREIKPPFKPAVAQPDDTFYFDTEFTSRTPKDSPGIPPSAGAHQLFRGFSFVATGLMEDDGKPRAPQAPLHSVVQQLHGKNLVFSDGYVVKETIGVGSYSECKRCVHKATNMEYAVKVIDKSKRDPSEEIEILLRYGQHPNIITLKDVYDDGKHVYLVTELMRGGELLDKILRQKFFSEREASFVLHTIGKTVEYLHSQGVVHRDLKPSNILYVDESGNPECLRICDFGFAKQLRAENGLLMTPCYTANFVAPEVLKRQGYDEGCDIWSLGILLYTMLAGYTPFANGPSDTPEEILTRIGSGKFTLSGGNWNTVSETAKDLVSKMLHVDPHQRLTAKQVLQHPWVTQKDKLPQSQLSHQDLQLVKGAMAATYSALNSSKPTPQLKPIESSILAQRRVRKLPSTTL

[8] = target: Ribosomal protein S6 kinase alpha-3 (Homo sapiens, UniProt P51812); test: Inhibition of RSK2 domain 2 in human HeLa cells lysate at 10 uM pre incubated for 15 mins followed by ADP acyl phosphate probe addition and measured after 10 mins by LC-MS/MS analysis relative to control; assay type: subcellular; conditions: time 25.0 min
Sequence of Ribosomal protein S6 kinase alpha-3 (P51812 whole entry, the tested form may be a part): as the sequence (P51812 whole entry, looked up, the tested form may be a part) above

[9] = target: Ribosomal protein S6 kinase alpha-5 (Homo sapiens, UniProt O75582); test: Inhibition of MSK1 domain 1 in human HeLa cells lysate at 10 uM pre incubated for 15 mins followed by ADP acyl phosphate probe addition and measured after 10 mins by LC-MS/MS analysis relative to control; assay type: subcellular; conditions: time 25.0 min
[10] = Inhibition of MST4/YSK1 in human HeLa cells lysate at 10 uM pre incubated for 15 mins followed by ADP acyl phosphate probe addition and measured after 10 mins by LC-MS/MS analysis relative to control; conditions: 25 min, condition cancer
[11] = target: T1, Dual specificity mitogen-activated protein kinase kinase 3 (Homo sapiens) (UniProt P46734); test: Inhibition of MAP2K3 in human HeLa cells lysate at 2 uM pre incubated for 15 mins followed by ADP acyl phosphate probe addition and measured after 10 mins by LC-MS/MS analysis relative to control; assay type: subcellular; conditions: time 25.0 min
T1 sequence (whole entry): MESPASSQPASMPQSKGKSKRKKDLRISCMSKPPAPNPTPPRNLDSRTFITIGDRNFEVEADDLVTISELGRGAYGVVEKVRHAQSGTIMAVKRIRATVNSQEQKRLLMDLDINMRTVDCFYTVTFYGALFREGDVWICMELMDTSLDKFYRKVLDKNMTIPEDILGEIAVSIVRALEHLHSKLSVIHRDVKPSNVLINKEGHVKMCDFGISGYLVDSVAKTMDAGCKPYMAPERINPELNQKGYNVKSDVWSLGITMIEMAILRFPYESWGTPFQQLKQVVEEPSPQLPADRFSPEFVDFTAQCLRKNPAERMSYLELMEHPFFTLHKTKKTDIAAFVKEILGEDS

[12] = target: Cyclin-dependent kinase 10 (Homo sapiens, UniProt Q15131); test: Inhibition of CDK10 in human HeLa cells lysate at 50 uM pre incubated for 15 mins followed by ATP acyl phosphate probe addition and measured after 10 mins by LC-MS/MS analysis relative to control; assay type: subcellular; conditions: time 25.0 min; summary of the method: as §1
[13] = target: Cyclin-dependent kinase 11B (Homo sapiens, UniProt P21127); test: Inhibition of PITSLRE in human HeLa cells lysate at 50 uM pre incubated for 15 mins followed by ATP acyl phosphate probe addition and measured after 10 mins by LC-MS/MS analysis relative to control; assay type: subcellular; conditions: time 25.0 min
Sequence of Cyclin-dependent kinase 11B (P21127 whole entry): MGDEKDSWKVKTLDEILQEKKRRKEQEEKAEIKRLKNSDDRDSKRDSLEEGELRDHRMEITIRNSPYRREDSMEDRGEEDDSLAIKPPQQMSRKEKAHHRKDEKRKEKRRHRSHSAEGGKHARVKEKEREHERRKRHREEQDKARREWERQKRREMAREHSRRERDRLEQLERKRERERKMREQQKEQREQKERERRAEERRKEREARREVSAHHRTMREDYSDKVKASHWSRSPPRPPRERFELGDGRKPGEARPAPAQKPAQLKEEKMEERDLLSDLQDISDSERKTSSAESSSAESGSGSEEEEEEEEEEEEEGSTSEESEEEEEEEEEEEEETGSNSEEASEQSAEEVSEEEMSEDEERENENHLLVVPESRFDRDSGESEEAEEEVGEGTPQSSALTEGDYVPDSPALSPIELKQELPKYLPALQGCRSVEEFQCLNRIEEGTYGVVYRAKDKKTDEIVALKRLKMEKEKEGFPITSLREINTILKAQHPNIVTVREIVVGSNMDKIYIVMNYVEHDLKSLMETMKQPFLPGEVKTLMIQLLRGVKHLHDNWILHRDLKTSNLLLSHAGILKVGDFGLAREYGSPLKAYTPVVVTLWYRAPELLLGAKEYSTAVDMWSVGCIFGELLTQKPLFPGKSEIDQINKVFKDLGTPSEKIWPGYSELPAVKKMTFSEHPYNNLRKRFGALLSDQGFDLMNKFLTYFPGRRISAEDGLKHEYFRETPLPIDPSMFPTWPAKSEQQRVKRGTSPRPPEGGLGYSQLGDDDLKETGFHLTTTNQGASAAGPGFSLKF

[14] = target: Cyclin-dependent kinase 2 (Homo sapiens, UniProt P24941); test: Inhibition of CDK2 in human HeLa cells lysate at 10 uM pre incubated for 15 mins followed by ATP acyl phosphate probe addition and measured after 10 mins by LC-MS/MS analysis relative to control; assay type: subcellular; conditions: time 25.0 min; summary of the method: as §1
[15] = target: Casein kinase I isoform alpha (Homo sapiens, UniProt P48729); test: Inhibition of CK1alpha in human HeLa cells lysate at 2 uM pre incubated for 15 mins followed by ATP acyl phosphate probe addition and measured after 10 mins by LC-MS/MS analysis relative to control; assay type: subcellular; conditions: time 25.0 min
[16] = target: Serine/threonine-protein kinase 24 (Homo sapiens, UniProt Q9Y6E0); test: Inhibition of MST3 in human HeLa cells lysate at 2 uM pre incubated for 15 mins followed by ATP acyl phosphate probe addition and measured after 10 mins by LC-MS/MS analysis relative to control; assay type: subcellular; conditions: time 25.0 min
Sequence of Serine/threonine-protein kinase 24 (Q9Y6E0 whole entry, looked up): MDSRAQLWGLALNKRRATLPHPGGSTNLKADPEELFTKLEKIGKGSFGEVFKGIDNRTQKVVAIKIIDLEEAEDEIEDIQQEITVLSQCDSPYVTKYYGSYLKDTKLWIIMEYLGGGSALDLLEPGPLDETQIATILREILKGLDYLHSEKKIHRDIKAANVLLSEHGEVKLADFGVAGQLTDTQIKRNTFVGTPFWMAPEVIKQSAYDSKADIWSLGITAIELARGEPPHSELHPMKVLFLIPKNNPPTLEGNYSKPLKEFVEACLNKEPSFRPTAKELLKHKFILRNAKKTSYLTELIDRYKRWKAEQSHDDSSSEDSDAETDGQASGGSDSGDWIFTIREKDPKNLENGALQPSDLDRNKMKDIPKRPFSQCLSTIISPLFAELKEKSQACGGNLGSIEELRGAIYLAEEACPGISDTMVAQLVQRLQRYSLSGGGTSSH

[17] = target: SRSF protein kinase 1 (Homo sapiens, UniProt Q96SB4); test: Inhibition of SRPK1 in human HeLa cells lysate at 2 uM pre incubated for 15 mins followed by ATP acyl phosphate probe addition and measured after 10 mins by LC-MS/MS analysis relative to control; assay type: subcellular; conditions: time 25.0 min
[18] = Toxicity in C57Bl/6 mouse assessed as effect on alanine aminotransferase level at 50 mg/kg, ip for 14 days (reference value: 35 U/L); assay type: organism-based; conditions: in vivo, 336 h, time 14 day
[19] = Toxicity in C57Bl/6 mouse assessed as effect on phosphorus level at 50 mg/kg, ip for 14 days (reference value: 6.8 mg/dl); assay type: organism-based; conditions: in vivo, 336 h, time 14 day
[20] = Toxicity in C57Bl/6 mouse assessed as effect on urea nitrogen level at 50 mg/kg, ip for 14 days (reference value: 22 mg/dl); assay type: organism-based; conditions: in vivo, 336 h, time 14 day

Structure (SMILES): CCOc1cc(N2CCC(O)CC2)ccc1Nc1ncc2c(n1)N(C)c1ccccc1C(=O)N2C
- IC50 [1]: > 50 µM
- IC50 [2]: > 50 µM
- IC50 [3]: 39 µM
- IC50 [4]: > 50 µM
- IC50 [5]: > 50 µM
- inhibition [6]: 5.1%
- inhibition [7]: -2.1%
- inhibition [8]: -5.7%
- inhibition [9]: -7.3%
- inhibition at 10 µM [10]: 7.9%
- inhibition [11]: 7.5%
- inhibition [12]: -0.4%
- inhibition [13]: -8.6%
- inhibition [14]: 6%
- inhibition [15]: 2.6%
- inhibition [16]: -3.8%
- inhibition [17]: -2%
- Activity [18]: 402 U/L
- Activity [19]: 6.4 mg/dL
- Activity [20]: 31 mg/dL
